Laboratory results from the EternaBench riboswitch data.

Tested on: MS2 coat protein
Test: apparent Kd, MS2 coat protein; higher = weaker binding; RNA-MaP array; FMN 200 µM where present
Outline: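 In 100 mM Tris-HCl pH 7.5, 80 mM KCl, 4 mM MgCl2, BSA, DTT, yeast tRNA and Tween-20, SNAP-549-labelled MS2 coat protein was titrated from 0.7 or 1.5 nM, doubling to 3 µM, over designs transcribed by stalled E. coli RNA polymerase on Illumina sequencing-chip clusters. This was done first without ligand, then with ligand held constant. After green signal was normalised to red-channel RNA signal and control-cluster median Fmax, the apparent Kd was taken as the median of filtered per-cluster binding-curve fits.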

[1] = designed as: OFF switch for flavin mononucleotide, no ligand
[2] = ligand present: flavin mononucleotide, designed as: OFF switch for flavin mononucleotide
[3] = designed as: ON switch for flavin mononucleotide, no ligand
[4] = ligand present: flavin mononucleotide, designed as: ON switch for flavin mononucleotide

Row | Sequence | apparent Kd [1] [nM] | apparent Kd [2] [nM] | apparent Kd [3] [nM] | apparent Kd [4] [nM]
1 | GGAUUUCCUGAGGAUAUUGUAUCACCUGAUUGAUAAGAAGGCAGAACAUGAGGAUCACCCAUGUGGGUAUUCGG | 92.9 | 88.4 | – | –
2 | GAAUAAUUGAUCCUUUUUUAUUACAUGAGGAUCACCCAUGUGCAGGAUAUCGAUUAUUAUAGUUUCGAGAAGGGCAAGAACUAU | 27.5 | 128 | – | –
3 | AUGUAGUGCGAAGGAUAUGCGACUGCCUCGGCCGCAGAAGGUCGCACAUGAGGAUCACCCAUGUGCGGUGCAAAGAGUGGUUCU | 111 | 76.3 | – | –
4 | CGAUCGUUGCAGAAGGUUAAAUAAUUAUCUACAUGUUUUACAUGAGGAUCACCCAUGUUUAUGUUGAAGGAUAUGCAAGGGUCG | 8.02 | 8.09 | – | –
5 | AGAUAUGAUGCAGGAUAUCUAUCUUGAAUGAGGAGAGAAGGGCAAGCAGAGAGAUAAGCCUUAUGACAUGAGGAUCACCCAUGU | 10.2 | 8.61 | – | –
6 | CCGGAAAUGGAGGAUAUAGGAGUCGAUAGACACCUAGAAGGUCAGACAUGAGGAUCACCCAUGUGUCCUACCGG | 17.2 | 21.8 | – | –
7 | UCCAAGCUAGGAUAUACCCAGGGUUUGUUCUCUAACAAAACACAUGAGGAUCACCCAUGUAGAAGGAGCCGGGA | 58.1 | 62.9 | – | –
8 | AAUAUGAGCUGGAAUAAACCUGAAACAUGAGGAUCACCCAUGUAGGAUAUCAGCACGAUAAGUGCUGAGAAGGACAACCAGCUC | 14.6 | 16.6 | – | –
9 | UCCUCGGUACGAGGAUAUUCACGACGGUGUUCGGAAGAAGGCGUACAUGAGGAUCACCCAUGUCCGUCGAAAGGACUAACCGGG | 49 | 68.5 | – | –
10 | UUUUGGUCAGGAUAUUGUUAGUUUAGUUGUUUGUAUUAGUUCGAGAAGGGACAUGAGGAUCACCCAUGUGAUUU | 99.2 | 102 | – | –
11 | CCGGAAAUACAGGAUAUAGGAGUCGAUAGACUCCUAGAAGGGUAUACAUGAGGAUCACCCAUGUUCCUUACCGG | 45.9 | 50.1 | – | –
12 | AUGUUACAUGAGGAUCACCCAUGUGAGGAUAUGUGUACCGGUAAAAAAGUGUUUGGCCACAGAAGGCAUUUGGA | 28.7 | 26.9 | – | –
13 | ACGAUGUCAGGAUAUCGAUCACGGGUCUGAAGACACGUGUUUGAGAAGGGACAUGAGGAUCACCCAUGUGUCUA | 43.6 | 223 | – | –
14 | AUAUGAGAAGCAGGAUAUGUGAAAAAAAAACAUACAGAAGGGUUUAUGGAAAAACAUGAGGAUCACCCAUGUUCUUUGUGAUGA | – | – | 33.5 | 32.4
15 | GGUACCUUUACAGGAUAUGCUAGGGUUUCCUUAGCAGAAGGGUGAUACAUGAGGAUCACCCAUGUGGUGCCAGGGCGUGAGCCC | – | – | 117 | 341
16 | AACAGUACAGGAUAUACAUGAGGAUCACCCAUGUGAGAAUUAAGUGGCGUACCACAUAGUAGAAGGGUACUGGA | 71 | 156 | – | –
17 | CAGGUAGACUGAGGAUAUACAAUAAACAGCUAGUCUAUCUAGCUGUCCACAUGAGGAUCACCCAUGUAGAAGGCAGUCUGCCUG | 18.9 | 42 | – | –
18 | ACUAUACGAGGAUAUACUGUCAGUACUCAGAGAUUAAUGUGACAUGAGGAUCACCCAUGUAGAAGGCGUUUACU | 31.9 | 35.3 | – | –
19 | GUAGAUAGAUAGAAGGUAUGGUAUUAGAUUAAAUAAGGAUAUAUGAACAUGAGGAUCACCCAUGUAUUAUGGGAUAGAUAGACU | – | – | 228 | 153
20 | AGCAUGUAAGGAUAUGCAACACAGCUUUCAAUCGCUGUGCCGCAGAAGGUACAUGAGGAUCACCCAUGUGCUCC | 85.5 | 91.2 | – | –
21 | UUUUCUCGUGAGAAGGACAUGAGGAUCACCCAUGUAGGAUAUCGUGGGAGACAGGAAUUGAAUCUUCGGAUUCAAUUCCUGUCU | – | – | 104 | 8.82
22 | ACGACGAAAGUCGAACGAUGAUCGAGAAGGACAUGAGGAUCACCCAUGUCCGCUGUAACAGCCAUGUAGGAUAUCGAUCAUCGA | 3.59 | 3.83 | – | –
23 | AAAAUCUAUUGAGGAUAUCGUUAUCAAAGAUAAUGAGAAGGCAAACAAUCAUGAGGACAUGAGGAUCACCCAUGUUGUGACCAU | – | – | 22.3 | 10.8
24 | AAAAAAAAAACUGAGGAUAUCAGGGAUGGUACAUGAGGAUCACCCAUGUUGGCGGGCGAAGAAACUGAGAAGGCAGAAAAAAAAAA | – | – | 114 | 111
